Measurements published in ChEMBL document CHEMBL3421541, “Benzaldehyde Schiff bases regulation to the metabolism, hemolysis, and virulence genes expression in vitro and their structure-microbicidal activity relationship” (2015).
≈ marks a conversion by molar mass, not a printed value. Calls of active or inactive are those of the source.

Key:
[1] = tested on: Escherichia coli; test: Antibacterial activity against Escherichia coli assessed as growth inhibition at 100 umol/L after 8 hrs by ELISA plate reader analysis relative to control; format: functional; details: read-out: GI
Outline: (§1)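 Bacteria were seeded at 1×10^5 CFU/mL in LB, and compound was added to 100 µmol/L final. Compounds came from DMSO stock, with DMSO ≤1% (v/v) final. Cultures were shaken at 37 °C for 8 h and read at OD450. Inhibition % = (OD vehicle control − OD sample)/OD vehicle control × 100. Values are the mean of three independent experiments.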

[2] = tested on: Bacillus subtilis; test: Antibacterial activity against Bacillus subtilis assessed as growth inhibition at 100 umol/L after 8 hrs by ELISA plate reader analysis relative to control; format: functional; details: read-out: GI; outline: as §1
[3] = tested on: Staphylococcus aureus; test: Antibacterial activity against Staphylococcus aureus assessed as growth inhibition at 100 umol/L after 8 hrs by ELISA plate reader analysis relative to control; format: functional; details: read-out: GI; outline: as §1
[4] = tested on: Staphylococcus aureus; test: Antibacterial activity against Staphylococcus aureus assessed as lowest concentration required to reduce growth by 1% after 8 hrs by ELISA plate reader analysis relative to control; format: functional
Outline: (§2)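 MBC was found by broth microdilution. Inocula of 1×10^5 CFU/mL in LB were shaken at 37 °C with a series of compound concentrations, then read at OD450. MBC was defined as the lowest concentration reducing growth by 1% versus the inoculum control. Three independent experiments were run.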

[5] = tested on: Staphylococcus aureus; test: Upregulation of hla gene expression in Staphylococcus aureus at 50 umol/L after 8 hrs by real-time RT-PCR analysis relative to control; format: functional, organism-based
Outline: (§3)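 S. aureus ATCC 25923 at 2×10^7 CFU/mL in LB was exposed to 50 µmol/L compound, or LB alone, for 8 h at 37 °C. Total RNA was analysed by TaqMan real-time RT-PCR or semi-quantitative RT-PCR, normalised to gyrB. Fold change is versus time-matched medium-only cultures, with data pooled from three experiments.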

[6] = tested on: Staphylococcus aureus; test: Upregulation of hla gene expression in Staphylococcus aureus at 50 umol/L after 8 hrs by semi-quantitative RT-PCR analysis relative to control; format: functional, organism-based; outline: as §3
[7] = tested on: Staphylococcus aureus; test: Upregulation of sbi gene expression in Staphylococcus aureus at 50 umol/L after 8 hrs by real-time RT-PCR analysis relative to control; format: functional, organism-based; outline: as §3
[8] = tested on: Staphylococcus aureus; test: Upregulation of sbi gene expression in Staphylococcus aureus at 50 umol/L after 8 hrs by semi-quantitative RT-PCR analysis relative to control; format: functional, organism-based; outline: as §3
[9] = tested on: Staphylococcus aureus; test: Upregulation of mecA gene expression in Staphylococcus aureus at 50 umol/L after 8 hrs by real-time RT-PCR analysis relative to control; format: functional, organism-based; outline: as §3
[10] = tested on: Staphylococcus aureus; test: Upregulation of mecA gene expression in Staphylococcus aureus at 50 umol/L after 8 hrs by semi-quantitative RT-PCR analysis relative to control; format: functional, organism-based; outline: as §3
[11] = tested on: Staphylococcus aureus; test: Downregulation of saeR gene expression in Staphylococcus aureus at 50 umol/L after 8 hrs by real-time RT-PCR analysis relative to control; format: functional, organism-based; outline: as §3
[12] = tested on: Staphylococcus aureus; test: Downregulation of saeR gene expression in Staphylococcus aureus at 50 umol/L after 8 hrs by semi-quantitative RT-PCR analysis relative to control; format: functional, organism-based; outline: as §3
[13] = tested on: Escherichia coli; test: Antibacterial activity against Escherichia coli assessed as lowest concentration required to reduce growth by 1% after 8 hrs by ELISA plate reader analysis relative to control; format: functional; outline: as §2
[14] = tested on: Escherichia coli; test: Downregulation of cysB gene expression in Escherichia coli at 50 umol/L after 8 hrs by real-time RT-PCR analysis relative to control; format: functional, organism-based
Outline: (§4)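 E. coli at 2×10^7 CFU/mL in LB was exposed to 50 µmol/L compound, or LB alone, for 8 h at 37 °C. Total RNA was then analysed by TaqMan real-time RT-PCR or semi-quantitative RT-PCR. Transcripts were normalised to gapA. Fold change is relative to time-matched medium-only cultures.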

[15] = tested on: Escherichia coli; test: Downregulation of cysB gene expression in Escherichia coli at 50 umol/L after 8 hrs by semi-quantitative RT-PCR analysis relative to control; format: functional, organism-based; outline: as §4
[16] = tested on: Escherichia coli; test: Downregulation of tsh gene expression in Escherichia coli at 50 umol/L after 8 hrs by real-time RT-PCR analysis relative to control; format: functional, organism-based; outline: as §4
[17] = tested on: Escherichia coli; test: Downregulation of IroD gene expression in Escherichia coli at 50 umol/L after 8 hrs by real-time RT-PCR analysis relative to control; format: functional, organism-based; outline: as §4
[18] = tested on: Escherichia coli; test: Downregulation of tsh gene expression in Escherichia coli at 50 umol/L after 8 hrs by semi-quantitative RT-PCR analysis relative to control; format: functional, organism-based; outline: as §4
[19] = tested on: Escherichia coli; test: Downregulation of IroD gene expression in Escherichia coli at 50 umol/L after 8 hrs by semi-quantitative RT-PCR analysis relative to control; format: functional, organism-based; outline: as §4
[20] = tested on: Escherichia coli; test: Upregulation of cysB gene expression in Escherichia coli at 50 umol/L after 8 hrs by real-time RT-PCR analysis relative to control; format: functional, organism-based; outline: as §4
[21] = tested on: Escherichia coli; test: Upregulation of cysB gene expression in Escherichia coli at 50 umol/L after 8 hrs by semi-quantitative RT-PCR analysis relative to control; format: functional, organism-based; outline: as §4
[22] = tested on: Escherichia coli; test: Upregulation of acrA gene expression in Escherichia coli at 50 umol/L after 8 hrs by real-time RT-PCR analysis relative to control; format: functional, organism-based; outline: as §4
[23] = tested on: Escherichia coli; test: Upregulation of acrA gene expression in Escherichia coli at 50 umol/L after 8 hrs by semi-quantitative RT-PCR analysis relative to control; format: functional, organism-based; outline: as §4

Compound: COC(=O)[C@H](Cc1ccccc1)/N=C/c1ccccc1O
- inhibition of growth at 100 µM [1]: 14.6%
- inhibition of growth at 100 µM [2]: 4.21%
- inhibition of growth at 100 µM [3]: 86.9%
- MBC [4]: 13.8 µM (≈ 3.91 µg/mL)
- Activity [5]: Active
- Activity [6]: Active
- Activity [7]: Active
- Activity [8]: Active
- Activity [9]: Active
- Activity [10]: Active
- Activity [11]: Active
- Activity [12]: Active

Compound: COc1ccc(CC(=O)N/N=C/c2cc([N+](=O)[O-])ccc2O)cc1
- inhibition of growth at 100 µM [1]: 5.57%

Compound: O=C(N/N=C/c1ccccc1O)c1ccccc1O
- inhibition of growth at 100 µM [1]: 11.8%

Compound: O=C(O)[C@H](Cc1ccccc1)/N=C/c1ccccc1O
- inhibition of growth at 100 µM [1]: 22.7%

Compound: O=C(O)[C@H](Cc1ccc(O)cc1)/N=C/c1ccccc1O
- inhibition of growth at 100 µM [1]: 96%
- inhibition of growth at 100 µM [2]: 4.38%
- MBC [13]: 1.6 µM (≈ 0.456 µg/mL)
- Activity [14]: Active
- Activity [15]: Active
- Activity [16]: Active
- Activity [17]: Active
- Activity [18]: Active
- Activity [19]: Active

Compound: O=C(N/N=C/c1cc(Br)ccc1O)c1ccncc1
- inhibition of growth at 100 µM [1]: 95.8%
- MBC [13]: 3.2 µM (≈ 1.02 µg/mL)
- Activity [20]: Active
- Activity [21]: Active
- Activity [22]: Active
- Activity [23]: Active
- Activity [16]: Active
- Activity [17]: Active
- Activity [18]: Active
- Activity [19]: Active

Compound: COc1ccc(CC(=O)N/N=C/c2cc(Br)ccc2O)cc1
- inhibition of growth at 100 µM [2]: 1.01%

Compound: O=C(COc1ccc(Cl)cc1)N/N=C/c1ccccc1O
- inhibition of growth at 100 µM [1]: 0.23%

Compound: CC1(C)S[C@@H]2[C@H](NC(=O)[C@H](N)c3ccccc3)C(=O)N2[C@H]1C(=O)O [AMPICILLIN]
- inhibition of growth at 100 µM [1]: 99.3%
- MBC [13]: 1.8 µM (≈ 0.629 µg/mL)
